Data published in ChEMBL document CHEMBL3856257, “Benzo[b]thiophene-2-carboxamide derivatives as potent urotensin-II receptor antagonists” (Bioorg Med Chem Lett, 2016).

system: not listed separately; test: Metabolic stability in rat liver microsomes after 30 mins; type: ADME; conditions: read-out: Stability

Compound	remaining at 0.5 h
N#Cc1ccc2sc(C(=O)NC3CCN(Cc4ccc(OC5CCNCC5)c(Br)c4)CC3)cc2c1	74%

target: CYP2D6 (Homo sapiens, UniProt P10635); test: Inhibition of CYP2D6 (unknown origin) at 10 uM; type: ADME; conditions: not given
Sequence (P10635 whole entry): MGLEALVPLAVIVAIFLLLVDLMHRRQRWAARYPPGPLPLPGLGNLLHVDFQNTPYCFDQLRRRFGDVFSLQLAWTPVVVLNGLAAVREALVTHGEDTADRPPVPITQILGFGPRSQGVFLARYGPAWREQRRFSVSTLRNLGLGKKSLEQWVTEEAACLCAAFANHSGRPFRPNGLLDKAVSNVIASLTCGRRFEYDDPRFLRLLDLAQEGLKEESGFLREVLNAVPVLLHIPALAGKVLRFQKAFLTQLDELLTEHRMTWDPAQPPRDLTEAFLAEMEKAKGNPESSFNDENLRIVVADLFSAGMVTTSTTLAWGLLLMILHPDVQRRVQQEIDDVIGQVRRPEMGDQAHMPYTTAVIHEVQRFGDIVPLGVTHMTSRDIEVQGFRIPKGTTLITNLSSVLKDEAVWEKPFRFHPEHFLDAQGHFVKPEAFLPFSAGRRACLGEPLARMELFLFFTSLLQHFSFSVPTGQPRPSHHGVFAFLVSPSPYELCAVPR

Compound	inhibition at 10 µM
N#Cc1ccc2sc(C(=O)NC3CCN(Cc4ccc(OC5CCNCC5)c(Br)c4)CC3)cc2c1	55%

system: not listed separately; test: Metabolic stability in human liver microsomes after 30 mins; type: ADME; conditions: read-out: Stability

Compound	remaining at 0.5 h
N#Cc1ccc2sc(C(=O)NC3CCN(Cc4ccc(OC5CCNCC5)c(Br)c4)CC3)cc2c1	85%

target: T1, Urotensin-2 receptor (Homo sapiens, UniProt Q9UKP6); test: Displacement of europium-labeled urotensin-2 from human recombinant urotensin-2 receptor expressed in HEK293 cell membranes after 90 mins by filtration based time resolved fluorometric assay; conditions: not given
T1 sequence (Q9UKP6 whole entry): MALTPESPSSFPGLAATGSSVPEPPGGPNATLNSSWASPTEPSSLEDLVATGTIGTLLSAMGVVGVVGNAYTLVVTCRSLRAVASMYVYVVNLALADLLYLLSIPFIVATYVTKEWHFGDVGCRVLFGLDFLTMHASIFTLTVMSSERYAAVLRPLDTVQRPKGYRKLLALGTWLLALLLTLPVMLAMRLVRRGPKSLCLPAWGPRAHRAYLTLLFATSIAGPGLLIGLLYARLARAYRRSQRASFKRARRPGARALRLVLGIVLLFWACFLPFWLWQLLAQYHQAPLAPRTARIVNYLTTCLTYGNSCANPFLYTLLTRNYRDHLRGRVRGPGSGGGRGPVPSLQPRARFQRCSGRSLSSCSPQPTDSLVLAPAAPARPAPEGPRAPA
Summary of the method: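 Competitive binding against Eu-labeled U-II on membranes of HEK293 cells expressing human UT receptor, read by time-resolved fluorometry. IC50 values are means of at least two measurements.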

Compound	IC50
O=C(NC1CCN(Cc2ccc(OC3CCNCC3)c(Br)c2)CC1)c1cc2cc(Cl)ccc2s1	51 nM
N#Cc1ccc2cc(C(=O)NC3CCN(Cc4ccc(OC5CCNCC5)c(Br)c4)CC3)sc2c1	80 nM
Cc1ccc(-c2ccc3cc(C(=O)NC4CCN(Cc5ccc(OC6CCNCC6)c(Br)c5)CC4)sc3c2)cc1	140 nM
O=C(NC1CCN(Cc2ccc(OC3CCNCC3)c(Br)c2)CC1)c1cc2cc(C(F)(F)F)ccc2s1	100 nM
O=C(NC1CCN(Cc2ccc(OC3CCNCC3)c(Br)c2)CC1)c1cc2ccc(-c3ccc(Cl)cc3)cc2s1	140 nM
COc1ccccc1-c1ccc2cc(C(=O)NC3CCN(Cc4ccc(OC5CCNCC5)c(Br)c4)CC3)sc2c1	560 nM
O=C(NC1CCN(Cc2ccc(OC3CCNCC3)c(Br)c2)CC1)c1cc2cc(Br)ccc2s1	86 nM
O=C(NC1CCN(Cc2ccc(OC3CCNCC3)c(Br)c2)CC1)c1cnccn1	610 nM
O=C(NC1CCN(Cc2ccc(OC3CCNCC3)c(Br)c2)CC1)c1cc2cc(F)ccc2s1	53 nM
O=C(NC1CCN(Cc2ccc(OC3CCNCC3)c(Br)c2)CC1)c1cc2ccccc2s1	63 nM
O=C(NC1CCN(Cc2ccc(OC3CCNCC3)c(Br)c2)CC1)c1cscn1	970 nM
O=C(NC1CCN(Cc2ccc(OC3CCNCC3)c(Br)c2)CC1)c1ccco1	770 nM
O=C(NC1CCN(Cc2ccc(OC3CCNCC3)c(Br)c2)CC1)c1cc2cc(-c3ccccc3)ccc2s1	310 nM
COc1ccc2sc(C(=O)NC3CCN(Cc4ccc(OC5CCNCC5)c(Br)c4)CC3)cc2c1	100 nM
O=C(NC1CCN(Cc2ccc(OC3CCNCC3)c(Br)c2)CC1)c1ccccn1	120 nM
Cc1ccc2sc(C(=O)NC3CCN(Cc4ccc(OC5CCNCC5)c(Br)c4)CC3)cc2c1	74 nM
COc1ccc(-c2ccc3cc(C(=O)NC4CCN(Cc5ccc(OC6CCNCC6)c(Br)c5)CC4)sc3c2)cc1	49 nM
O=C(NC1CCN(Cc2ccc(OC3CCNCC3)c(Br)c2)CC1)c1ccno1	340 nM
O=C(NC1CCN(Cc2ccc(OC3CCNCC3)c(Br)c2)CC1)c1cc2cc([N+](=O)[O-])ccc2s1	49 nM
N#Cc1ccc2sc(C(=O)NC3CCN(Cc4ccc(OC5CCNCC5)c(Br)c4)CC3)cc2c1	25 nM
O=C(NC1CCN(Cc2ccc(OC3CCNCC3)c(Br)c2)CC1)c1cc2ccc(-c3ccc(F)cc3)cc2s1	74 nM
O=C(NC1CCN(Cc2ccc(OC3CCNCC3)c(Br)c2)CC1)c1cc2ccc(-c3ccccc3)cc2s1	90 nM
O=C(NC1CCN(Cc2ccc(OC3CCNCC3)c(Br)c2)CC1)c1cccs1	130 nM
CCc1ccc2sc(C(=O)NC3CCN(Cc4ccc(OC5CCNCC5)c(Br)c4)CC3)cc2c1	180 nM
COc1cccc(-c2ccc3cc(C(=O)NC4CCN(Cc5ccc(OC6CCNCC6)c(Br)c5)CC4)sc3c2)c1	87 nM

target: CYP3A4 (Homo sapiens, UniProt P08684); test: Inhibition of CYP3A4 (unknown origin) at 10 uM; type: ADME; conditions: not given
Sequence (P08684 whole entry): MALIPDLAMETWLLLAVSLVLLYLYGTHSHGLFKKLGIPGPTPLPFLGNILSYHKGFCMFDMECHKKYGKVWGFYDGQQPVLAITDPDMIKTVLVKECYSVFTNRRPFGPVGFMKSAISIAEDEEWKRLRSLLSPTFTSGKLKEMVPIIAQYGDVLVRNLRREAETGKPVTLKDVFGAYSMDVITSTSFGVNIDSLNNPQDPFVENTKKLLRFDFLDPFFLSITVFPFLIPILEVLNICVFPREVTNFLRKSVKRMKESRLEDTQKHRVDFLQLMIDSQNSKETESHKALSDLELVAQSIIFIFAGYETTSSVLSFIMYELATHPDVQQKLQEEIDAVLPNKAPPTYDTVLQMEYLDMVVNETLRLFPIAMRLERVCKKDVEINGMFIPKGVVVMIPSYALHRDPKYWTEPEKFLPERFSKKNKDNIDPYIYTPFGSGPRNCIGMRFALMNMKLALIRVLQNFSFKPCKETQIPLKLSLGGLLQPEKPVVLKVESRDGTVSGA

Compound	inhibition at 10 µM
N#Cc1ccc2sc(C(=O)NC3CCN(Cc4ccc(OC5CCNCC5)c(Br)c4)CC3)cc2c1	75%
